Drawing on ChEMBL document CHEMBL1152767, “Synthesis and pharmacological evaluation of new arylpiperazines N-[4-[4-(aryl) piperazine-1-yl]-phenyl]-amine derivatives: putative role of 5-HT1A receptors” (2009), this text covers Activity for 14 compounds.

In assay [1] the test system is Rattus norvegicus. The experiment in a line: Anxiolytic activity in Wistar rat assessed as time spent into open arms at 3 mg/kg, ip administered 60 mins before evaluation and measured during 5 mins by elevated plus-maze test. The settings on record: route intraperitoneal. It is filed as functional. The essentials:
(§1)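 Male Wistar rats, 6–8 weeks, 120–150 g, given test agents ip (2 ml/kg; vehicle saline with 1% tween 80 and 1% DMSO) 60 min before testing; WAY-100635 0.5 mg/kg ip 15 min before treatment where used. Maze: two open, two closed arms 50 × 10 cm, raised 50 cm; rat placed centrally facing open arm; 5 min video recording; mean ± S.E.M., n = 8.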

In assay [2] the test system is Rattus norvegicus. In words: Anxiolytic activity in Wistar rat assessed as number of entries into open arms at 3 mg/kg, ip administered 60 mins before evaluation and measured during 5 mins by elevated plus-maze test. As to conditions: route intraperitoneal. In kind it is functional. The essentials:
as §1

Assay [3] deals with Rattus norvegicus. In words: Anxiolytic activity in Wistar rat assessed as number of entries into closed arms at 3 mg/kg, ip administered 60 mins before evaluation and measured during 5 mins by elevated plus-maze test. In kind it is functional. As to conditions: route intraperitoneal. The essentials: as §1
Assay [4] has as its system Rattus norvegicus. In words: Anxiolytic activity in Wistar rat assessed as total number of entries at 3 mg/kg, ip administered 60 mins before evaluation and measured during 5 mins by elevated plus-maze test. It is filed as functional. The settings on record: route intraperitoneal. In a few lines: as §1
In assay [5] the test system is Rattus norvegicus. The experiment in a line: Anxiolytic activity in Wistar rat assessed as time spent into open arms at 1 mg/kg, ip administered 60 mins before evaluation and measured during 5 mins by elevated plus-maze test. In kind it is functional. The settings on record: route intraperitoneal. The essentials:
(§2)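 Male Wistar rats, 6–8 weeks, 120–150 g, housed at 25 ± 2 °C with free food and water. Dosed ip at 2 ml/kg in saline with 1% tween 80 and 1% DMSO, which alone served as control; n = 8. Maze arms 50 × 10 cm, 50 cm above floor. Rat placed centrally facing an open arm, recorded by camera between 9:00 and 15:00 h.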

Assay [6] concerns Rattus norvegicus. The experiment in a line: Anxiolytic activity in Wistar rat assessed as number of entries into open arms at 1 mg/kg, ip administered 60 mins before evaluation and measured during 5 mins by elevated plus-maze test. It is filed as functional. As to conditions: route intraperitoneal. The essentials: as §2
The test system of assay [7] is Rattus norvegicus. The experiment in a line: Anxiolytic activity in Wistar rat assessed as number of entries into closed arms at 1 mg/kg, ip administered 60 mins before evaluation and measured during 5 mins by elevated plus-maze test. In kind it is functional. As to conditions: route intraperitoneal. The essentials: as §2
In assay [8] the test system is Rattus norvegicus. The experiment in a line: Anxiolytic activity in Wistar rat assessed as total number of entries at 1 mg/kg, ip administered 60 mins before evaluation and measured during 5 mins by elevated plus-maze test. It is filed as functional. The settings on record: route intraperitoneal. In a few lines:
as §2

Assay [9] has as its system Rattus norvegicus. In words: Anxiolytic activity in ip dosed Wistar rat assessed as decrease in glyoxalase 1 activity in brain. Set-up: scale not given: the % may be the effect or the level left. In kind it is functional. The essentials:
(§3)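 Rat brain homogenised at 20% in 0.1 M potassium phosphate pH 7.4 with 0.25 M sucrose; spun 800g then 10,500g (4 °C) to give post-mitochondrial supernatant for glutathione reductase, and further 36,000g 1 h for cytosol for glyoxalase 1 (modified Racker method); protein by Lowry with BSA standard.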

Assay [10] deals with Rattus norvegicus. The experiment in a line: Anxiolytic activity in ip dosed Wistar rat assessed as decrease in glutathione reductase activity in brain. In kind it is functional. Set-up: scale not given: the % may be the effect or the level left. The essentials: as §3
For assay [11], the system named is Rattus norvegicus. The experiment in a line: Anxiolytic activity in Wistar rat assessed as decrease in time spent into open arms treated ip 60 mins before evaluation and measured during 5 mins by elevated plus-maze test in presence of WAY-100635. In kind it is functional. Set-up: scale not given: the % may be the effect or the level left. The essentials:
as §1

The subject of assay [12] is Rattus norvegicus. In words: Anxiolytic activity in Wistar rat assessed as decrease in extracellular serotonin level in brain at 3 mg/kg, ip relative to control. It is filed as functional, organism-based. Set-up: dose 3 mg/kg. In a few lines:
(§4)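 Male Wistar rats dosed ip (vehicle saline/1% tween 80/1% DMSO), WAY-100635 0.5 mg/kg ip 15 min prior where used; decapitated 1 h after dosing, brains frozen at -80 °C. Tissue sonicated in 0.4 M perchloric acid, citrate/phosphate/EDTA added, centrifuged 12,000g at 4 °C; supernatant run on reversed-phase C18 HPLC with fluorescence detection (ex 280, em 340 nm).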

For assay [13], the system named is Rattus norvegicus. In words: Anxiolytic activity in Wistar rat assessed as decrease in extracellular serotonin level in brain at 3 mg/kg, ip in presence of WAY-100635 relative to control. It is filed as functional. Details: scale not given: the % may be the effect or the level left. As to conditions: route intraperitoneal. In a few lines:
as §4

Assay [14] has as its system Rattus norvegicus. The experiment in a line: Anxiolytic activity in ip dosed Wistar rat assessed as decrease in extracellular serotonin level in brain coadministered with WAY-100635 relative to control. In kind it is functional. Details: scale not given: the % may be the effect or the level left. The essentials:
as §4

Assay [15] concerns Rattus norvegicus. The experiment in a line: Anxiolytic activity in Wistar rat assessed as blocked of time spent into open arms at 3 mg/kg, ip administered 60 mins before evaluation and measured during 5 mins by elevated plus-maze test in presence of 0.5 mg/kg, ip WAY-100635. It is filed as functional, organism-based. In a few lines:
as §1

In assay [16] the test system is Rattus norvegicus. In words: Anxiolytic activity in Wistar rat assessed as time spent into open arms at 5 mg/kg, ip administered 60 mins before evaluation and measured during 5 mins by elevated plus-maze test. In kind it is functional. As to conditions: route intraperitoneal. The essentials:
as §2

In assay [17] the test system is Rattus norvegicus. In words: Anxiolytic activity in Wistar rat assessed as number of entries into open arms at 5 mg/kg, ip administered 60 mins before evaluation and measured during 5 mins by elevated plus-maze test. It is filed as functional. The settings on record: route intraperitoneal. The essentials:
as §2

Assay [18] deals with Rattus norvegicus. The experiment in a line: Anxiolytic activity in Wistar rat assessed as number of entries into closed arms at 5 mg/kg, ip administered 60 mins before evaluation and measured during 5 mins by elevated plus-maze test. As to conditions: route intraperitoneal. It is filed as functional. The essentials:
as §2

In assay [19] the test system is Rattus norvegicus. In words: Anxiolytic activity in Wistar rat assessed as total number of entries at 5 mg/kg, ip administered 60 mins before evaluation and measured during 5 mins by elevated plus-maze test. In kind it is functional. As to conditions: route intraperitoneal. In a few lines:
as §2

Calls of active or inactive are those of the source. No cut-off for these calls is given here.

On to `O=C(Nc1ccc(N2CCN(c3ccccc3Cl)CC2)cc1)c1ccc(Cl)nc1`, for which the Activity amounted to 53.67% in the assay on Rattus norvegicus [1], 24.56% with Rattus norvegicus [2], 9.8 in the assay with Rattus norvegicus [3] and 12.98 with Rattus norvegicus [4].

As for `CN1C(=O)CN=C(c2ccccc2)c2cc(Cl)ccc21` [DIAZEPAM], the Activity with Rattus norvegicus [5] is recorded as 105.36%; with Rattus norvegicus [6], 45.16%; in the assay with Rattus norvegicus [7], 10.13; with Rattus norvegicus [8] it was 18.47.

As to `CCOC(=O)Nc1ccc(N2CCN(CCc3ccccc3)CC2)cc1`, the Activity in the assay on Rattus norvegicus [1] worked out at 53.94%; with Rattus norvegicus [2] it was 28.49%; in the assay with Rattus norvegicus [3] it was 9.91; with Rattus norvegicus [4], 13.85.

For `COc1ccccc1N1CCN(c2ccc(NC(=O)c3ccc(Cl)nc3)cc2)CC1`, the Activity with Rattus norvegicus [1] is reported as 54.69%; with Rattus norvegicus [2], 28.42%; with Rattus norvegicus [3], 10.93; in the assay with Rattus norvegicus [4] it was 15.26.

For `CCOC(=O)Nc1ccc(N2CCN(c3ccccc3OC)CC2)cc1`, the Activity in the assay with Rattus norvegicus [1] amounted to 84.36%; in the assay with Rattus norvegicus [2] it was 35.23%; in the assay with Rattus norvegicus [3], 11.8; in the assay with Rattus norvegicus [4], 18.21; in the assay with Rattus norvegicus [9], 17%; in the assay with Rattus norvegicus [10], 12%. The Activity with Rattus norvegicus [11] is on record as 20%; with Rattus norvegicus [13] it was 32%; in the assay with Rattus norvegicus [14] it was 24%. In addition, in the assay with Rattus norvegicus [12], the outcome was Active.

Regarding `CCOC(=O)Nc1ccc(N2CCN(c3ccccc3)CC2)cc1`, the Activity with Rattus norvegicus [1] amounted to 87.6%; with Rattus norvegicus [2], 40.64%; with Rattus norvegicus [3], 9.19; with Rattus norvegicus [4], 15.48; in the assay with Rattus norvegicus [9], 20%; in the assay with Rattus norvegicus [10], 15%. For the same compound, the Activity turned out to be 35% in the assay with Rattus norvegicus [11], 38% in the assay on Rattus norvegicus [13] and 30% in the assay with Rattus norvegicus [14]. Also, in the assay with Rattus norvegicus [15], the outcome was inactive. For the same compound, the outcome in the assay on Rattus norvegicus [12] was Active.

Turning to `COc1ccccc1N1CCN(c2ccc(NC(C)=O)cc2)CC1`, the Activity with Rattus norvegicus [1] came out at 58.77%; in the assay with Rattus norvegicus [2], 28.74%; with Rattus norvegicus [3], 9.01; with Rattus norvegicus [4], 15.45.

With `CCOC(=O)Nc1ccc(N2CCN(c3ccccc3Cl)CC2)cc1`, the Activity with Rattus norvegicus [1] is recorded as 58.98%; in the assay with Rattus norvegicus [2], 30.27%; with Rattus norvegicus [3] it was 9.75; with Rattus norvegicus [4] it was 13.98.

As to `CC(=O)Nc1ccc(N2CCN(CCc3ccccc3)CC2)cc1`, the Activity was 53.67% with Rattus norvegicus [1], 25.98% with Rattus norvegicus [2], 10.26 with Rattus norvegicus [3] and 13.86 in the assay with Rattus norvegicus [4].

Consider `O=C(Nc1ccc(N2CCN(CCc3ccccc3)CC2)cc1)c1ccc(Cl)nc1`, for which the Activity with Rattus norvegicus [1] stood at 50.58%; with Rattus norvegicus [2] it was 22.9%; in the assay on Rattus norvegicus [3] it was 11.17; in the assay with Rattus norvegicus [4], 14.48.

Regarding `O=C(Nc1ccc(N2CCN(c3ccccc3)CC2)cc1)c1ccc(Cl)nc1`, the Activity is given as 56.94% with Rattus norvegicus [1], 27.48% in the assay with Rattus norvegicus [2], 11.94 with Rattus norvegicus [3] and 16.46 with Rattus norvegicus [4].

As to `O=C1CC2(CCCC2)CC(=O)N1CCCCN1CCN(c2ncccn2)CC1` [BUSPIRONE], the Activity in the assay on Rattus norvegicus [16] came to 85.56%; in the assay on Rattus norvegicus [17], 37.52%; in the assay on Rattus norvegicus [18], 8.91; in the assay on Rattus norvegicus [19] it was 14.26.

Turning to `CC(=O)Nc1ccc(N2CCN(c3ccccc3)CC2)cc1`, the Activity worked out at 62.67% with Rattus norvegicus [1], 29.42% in the assay on Rattus norvegicus [2], 10.08 with Rattus norvegicus [3] and 14.28 in the assay with Rattus norvegicus [4].

Turning to `CC(=O)Nc1ccc(N2CCN(c3ccccc3Cl)CC2)cc1`, the Activity was found to be 57.3% in the assay on Rattus norvegicus [1], 26.89% with Rattus norvegicus [2], 12.3 with Rattus norvegicus [3] and 16.82 in the assay with Rattus norvegicus [4].
